Source: ChEMBL document CHEMBL4190374, “Structure-Function Evaluation of Imidazopyridine Derivatives Selective for δ-Subunit-Containing γ-Aminobutyric Acid Type A (GABAA) Receptors” (J Med Chem, 2018)
Active and inactive are the calls of the source. The calls are words filed in the database; no cut-off is given here.

Legend:
[1] = biological target: T1, Gamma-aminobutyric acid receptor subunit alpha-6/beta-3/delta (Rattus norvegicus) (UniProt P18506+P30191+P63079); assay: Displacement of [3H]EBOB from rat GABA-A receptor alpha6beta3delta expressed in HEK293 cell membranes at 10 uM after 90 mins by liquid scintillation counting analysis relative to control
Method in brief: (§1)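 Crude membranes from HEK 293 cells transiently Ca-phosphate-transfected with rat subunit cDNAs, harvested at 48 h. Membranes (150-200 µg protein) incubated with 3 nM [3H]EBOB in 50 mM Tris/citrate pH 7.3 plus 0.2 M NaCl. Compound up to 10 µM, final DMSO 0.1%, no GABA, 90 min at 21 °C. Bound radioligand collected by GF/C filtration and counted by scintillation.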

[2] = biological target: T2, Gamma-aminobutyric acid receptor subunit alpha-6/beta-3 (Rattus norvegicus) (UniProt P30191+P63079); assay: Displacement of [3H]EBOB from rat GABA-A receptor alpha6beta3 expressed in HEK293 cell membranes at 10 uM after 90 mins by liquid scintillation counting analysis relative to control; method in brief: as §1
[3] = biological target: T3, Gamma-aminobutyric acid receptor subunit alpha-6/beta-3/gamma-2 (Rattus norvegicus) (UniProt P18508+P30191+P63079); assay: Displacement of [3H]EBOB from rat GABA-A receptor alpha6beta3gamma2 expressed in HEK293 cell membranes at 10 uM after 90 mins by liquid scintillation counting analysis relative to control; method in brief: as §1
[4] = biological target: T4, Gamma-aminobutyric acid receptor subunit alpha-6/beta-3/delta (Rattus norvegicus, UniProt P18506+P30191+P63079); assay: Displacement of [3H]EBOB from rat GABA-A receptor alpha6beta3delta expressed in HEK293 cell membranes after 90 mins by liquid scintillation counting analysis; method in brief: as §1
[5] = biological target: Gamma-aminobutyric acid receptor subunit alpha-6/beta-2 (Rattus norvegicus, UniProt P30191+P63138); assay: Displacement of [3H]EBOB from rat GABA-A receptor alpha6beta2 expressed in HEK293 cell membranes after 90 mins by liquid scintillation counting analysis; method in brief: as §1
[6] = biological target: Gamma-aminobutyric acid receptor subunit alpha-6/beta-2/delta (Rattus norvegicus, UniProt P18506+P30191+P63138); assay: Displacement of [3H]EBOB from rat GABA-A receptor alpha6beta2delta expressed in HEK293 cell membranes after 90 mins by liquid scintillation counting analysis; method in brief: as §1
[7] = biological target: T5, Gamma-aminobutyric acid receptor subunit alpha-1/beta-3 (Rattus norvegicus) (UniProt P62813+P63079); assay: Displacement of [3H]EBOB from rat GABA-A receptor alpha1beta3 expressed in HEK293 cell membranes at 10 uM after 90 mins by liquid scintillation counting analysis relative to control; method in brief: as §1
[8] = biological target: T6, Gamma-aminobutyric acid receptor subunit alpha-1/beta-3/gamma-2 (Rattus norvegicus) (UniProt P18508+P62813+P63079); assay: Displacement of [3H]EBOB from rat GABA-A receptor alpha1beta3gamma2 expressed in HEK293 cell membranes at 10 uM after 90 mins by liquid scintillation counting analysis relative to control; method in brief: as §1
[9] = biological target: T7, Gamma-aminobutyric acid receptor subunit alpha-1/beta-3/delta (Rattus norvegicus) (UniProt P18506+P62813+P63079); assay: Displacement of [3H]EBOB from rat GABA-A receptor alpha1beta3delta expressed in HEK293 cell membranes at 10 uM after 90 mins by liquid scintillation counting analysis relative to control; method in brief: as §1
[10] = biological target: T8, Gamma-aminobutyric acid receptor subunit alpha-4/beta-3 (Rattus norvegicus) (UniProt P28471+P63079); assay: Displacement of [3H]EBOB from rat GABA-A receptor alpha4beta3 expressed in HEK293 cell membranes up to 10 uM after 90 mins by liquid scintillation counting analysis relative to control; method in brief: as §1
[11] = biological target: T9, Gamma-aminobutyric acid receptor subunit alpha-4/beta-3/gamma-2 (Rattus norvegicus) (UniProt P18508+P28471+P63079); assay: Displacement of [3H]EBOB from rat GABA-A receptor alpha4beta3gamma2 expressed in HEK293 cell membranes up to 10 uM after 90 mins by liquid scintillation counting analysis relative to control; method in brief: as §1
[12] = biological target: T10, Gamma-aminobutyric acid receptor subunit alpha-4/beta-3/delta (Rattus norvegicus) (UniProt P18506+P28471+P63079); assay: Displacement of [3H]EBOB from rat GABA-A receptor alpha4beta3delta expressed in HEK293 cell membranes up to 10 uM after 90 mins by liquid scintillation counting analysis relative to control; method in brief: as §1
[13] = biological target: Gamma-aminobutyric acid receptor subunit alpha-6/beta-2 (Rattus norvegicus) (UniProt P30191+P63138); assay: Displacement of [3H]EBOB from rat GABA-A receptor alpha6beta2 expressed in HEK293 cell membranes up to 10 uM after 90 mins by liquid scintillation counting analysis relative to control; method in brief: as §1
[14] = biological target: Gamma-aminobutyric acid receptor subunit alpha-6/beta-2/delta (Rattus norvegicus) (UniProt P18506+P30191+P63138); assay: Displacement of [3H]EBOB from rat GABA-A receptor alpha6beta2delta expressed in HEK293 cell membranes up to 10 uM after 90 mins by liquid scintillation counting analysis relative to control; method in brief: as §1
[15] = biological target: T2, Gamma-aminobutyric acid receptor subunit alpha-6/beta-3 (Rattus norvegicus); assay: (§2) Displacement of [3H]EBOB from rat GABA-A receptor alpha6beta3 expressed in HEK293 cell membranes after 90 mins in presence of GABA by liquid scintillation counting analysis
[16] = biological target: T11, Gamma-aminobutyric acid receptor subunit alpha-6/beta-3 (Rattus norvegicus, UniProt P30191+P63079); assay: as §2
[17] = biological target: T3, Gamma-aminobutyric acid receptor subunit alpha-6/beta-3/gamma-2 (Rattus norvegicus); assay: (§3) Displacement of [3H]EBOB from rat GABA-A receptor alpha6beta3gamma2 expressed in HEK293 cell membranes after 90 mins in presence of GABA by liquid scintillation counting analysis
[18] = biological target: T12, Gamma-aminobutyric acid receptor subunit alpha-6/beta-3/gamma-2 (Rattus norvegicus, UniProt P18508+P30191+P63079); assay: as §3
[19] = biological target: T1, Gamma-aminobutyric acid receptor subunit alpha-6/beta-3/delta (Rattus norvegicus); assay: (§4) Displacement of [3H]EBOB from rat GABA-A receptor alpha6beta3delta expressed in HEK293 cell membranes after 90 mins in presence of GABA by liquid scintillation counting analysis
[20] = biological target: T4, Gamma-aminobutyric acid receptor subunit alpha-6/beta-3/delta; assay: as §4
[21] = organism: Rattus norvegicus; assay: Selectivity ratio of IC50 for rat GABA-A receptor alpha6beta3delta expressed in HEK293 cells to IC50 for rat GABA-A receptor alpha6beta2delta expressed in HEK293 cells; format: cell-based
[22] = biological target: T1, Gamma-aminobutyric acid receptor subunit alpha-6/beta-3/delta (Rattus norvegicus); assay: Displacement of [3H]EBOB from rat GABA-A receptor alpha6beta3delta expressed in HEK293 cell membranes up to 10 uM after 90 mins by liquid scintillation counting analysis relative to control; method in brief: as §1
[23] = biological target: GABA A receptor alpha-6/beta-2/gamma-2 (Rattus norvegicus) (UniProt P18508+P30191+P63138); assay: Displacement of [3H]EBOB from rat GABA-A receptor alpha6beta2gamma2 expressed in HEK293 cell membranes at 10 uM after 90 mins by liquid scintillation counting analysis relative to control; method in brief: as §1
[24] = biological target: T11, Gamma-aminobutyric acid receptor subunit alpha-6/beta-3; assay: Displacement of [3H]EBOB from rat GABA-A receptor alpha6beta3 expressed in HEK293 cell membranes after 90 mins by liquid scintillation counting analysis; method in brief: as §1
[25] = biological target: T12, Gamma-aminobutyric acid receptor subunit alpha-6/beta-3/gamma-2; assay: Displacement of [3H]EBOB from rat GABA-A receptor alpha6beta3gamma2 expressed in HEK293 cell membranes after 90 mins by liquid scintillation counting analysis; method in brief: as §1
[26] = biological target: T2, Gamma-aminobutyric acid receptor subunit alpha-6/beta-3 (Rattus norvegicus); assay: Displacement of [3H]EBOB from rat GABA-A receptor alpha6beta3 expressed in HEK293 cell membranes up to 10 uM after 90 mins by liquid scintillation counting analysis relative to control; method in brief: as §1
[27] = biological target: T3, Gamma-aminobutyric acid receptor subunit alpha-6/beta-3/gamma-2 (Rattus norvegicus); assay: Displacement of [3H]EBOB from rat GABA-A receptor alpha6beta3gamma2 expressed in HEK293 cell membranes up to 10 uM after 90 mins by liquid scintillation counting analysis relative to control; method in brief: as §1
[28] = biological target: Gamma-aminobutyric acid receptor subunit alpha-1/beta-3/delta (Rattus norvegicus, UniProt P18506+P62813+P63079); assay: Modulation of rat […] GABA-A receptor alpha1beta3delta expressed in HEK293 cells in presence of GABA by patch-clamp assay; format: cell-based
Method in brief: (§5)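 Rat GABA-A subunits were transiently co-transfected with eGFP into HEK293 cells on coverslips. Fluorescent cells were recorded by whole-cell patch clamp 48 h later; bath pH 7.4, KCl/KOH pipette pH 7.2. Compound was applied at increasing concentrations up to 10 µM with the receptor-specific GABA EC20. Peak currents were fitted logistically for EC50, Hill and % modulation, as mean ± S.E.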

[29] = biological target: Gamma-aminobutyric acid receptor subunit alpha-4/beta-3/delta (Rattus norvegicus, UniProt P18506+P28471+P63079); assay: Modulation of rat […] GABA-A receptor alpha4beta3delta expressed in HEK293 cells in presence of GABA by patch-clamp assay; format: cell-based; method in brief: as §5
[30] = biological target: T7, Gamma-aminobutyric acid receptor subunit alpha-1/beta-3/delta (Rattus norvegicus); assay: Modulation of rat […] GABA-A receptor alpha1beta3delta expressed in HEK293 cells up to 10 uM in presence of GABA by patch-clamp assay relative to control; format: cell-based; method in brief: as §5
[31] = biological target: T10, Gamma-aminobutyric acid receptor subunit alpha-4/beta-3/delta (Rattus norvegicus); assay: Modulation of rat […] GABA-A receptor alpha4beta3delta expressed in HEK293 cells up to 10 uM in presence of GABA by patch-clamp assay relative to control; format: cell-based; method in brief: as §5
[32] = biological target: T2, Gamma-aminobutyric acid receptor subunit alpha-6/beta-3 (Rattus norvegicus); assay: Modulation of rat […] GABA-A receptor alpha6beta3 expressed in HEK293 cells up to 10 uM in presence of GABA by patch-clamp assay relative to control; format: cell-based; method in brief: as §5
[33] = biological target: T9, Gamma-aminobutyric acid receptor subunit alpha-4/beta-3/gamma-2 (Rattus norvegicus); assay: Modulation of rat eGFP-fused GABA-A receptor alpha4beta3gamma2 expressed in HEK293 cells at <=1 uM in presence of GABA by patch-clamp assay relative to control; format: cell-based
[34] = biological target: T3, Gamma-aminobutyric acid receptor subunit alpha-6/beta-3/gamma-2 (Rattus norvegicus); assay: Modulation of rat eGFP-fused GABA-A receptor alpha6beta3gamma2 expressed in HEK293 cells at <= 1 uM in presence of GABA by patch-clamp assay relative to control; format: cell-based
[35] = biological target: T5, Gamma-aminobutyric acid receptor subunit alpha-1/beta-3 (Rattus norvegicus); assay: Modulation of rat […] GABA-A receptor alpha1beta3 expressed in HEK293 cells at <= 10 uM in presence of GABA by patch-clamp assay relative to control; format: cell-based
Method in brief: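 Whole-cell patch clamp on eGFP-co-transfected HEK 293 cells expressing rat subunits, recorded 48 h post-transfection. KCl/KOH-based pipette solution, pH 7.2. Rising compound concentrations up to 10 µM co-applied with the receptor-specific GABA EC20. Peak currents fitted to a logistic function giving EC50, Hill coefficient and % modulation, mean ± S.E. of n experiments.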

[36] = biological target: T6, Gamma-aminobutyric acid receptor subunit alpha-1/beta-3/gamma-2 (Rattus norvegicus); assay: Modulation of rat eGFP-fused GABA-A receptor alpha1beta3gamma2 expressed in HEK293 cells at <= 1 uM in presence of GABA by patch-clamp assay relative to control; format: cell-based
[37] = biological target: T8, Gamma-aminobutyric acid receptor subunit alpha-4/beta-3 (Rattus norvegicus); assay: Modulation of rat eGFP-fused GABA-A receptor alpha4beta3 expressed in HEK293 cells at <= 1 uM in presence of GABA by patch-clamp assay relative to control; format: cell-based

T11 sequence (P30191 whole entry): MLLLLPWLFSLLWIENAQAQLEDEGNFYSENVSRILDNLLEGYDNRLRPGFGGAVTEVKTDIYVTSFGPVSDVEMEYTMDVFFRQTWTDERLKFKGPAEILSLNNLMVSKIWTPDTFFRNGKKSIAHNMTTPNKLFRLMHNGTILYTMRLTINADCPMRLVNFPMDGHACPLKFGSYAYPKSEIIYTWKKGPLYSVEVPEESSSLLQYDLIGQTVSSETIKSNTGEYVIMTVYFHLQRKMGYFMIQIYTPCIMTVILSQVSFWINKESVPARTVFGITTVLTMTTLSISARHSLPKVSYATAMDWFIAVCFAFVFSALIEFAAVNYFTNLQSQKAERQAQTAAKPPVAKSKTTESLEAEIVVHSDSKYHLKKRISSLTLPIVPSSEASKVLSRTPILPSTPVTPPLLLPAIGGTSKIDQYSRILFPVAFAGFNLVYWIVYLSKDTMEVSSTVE
T11 sequence (P63079 whole entry): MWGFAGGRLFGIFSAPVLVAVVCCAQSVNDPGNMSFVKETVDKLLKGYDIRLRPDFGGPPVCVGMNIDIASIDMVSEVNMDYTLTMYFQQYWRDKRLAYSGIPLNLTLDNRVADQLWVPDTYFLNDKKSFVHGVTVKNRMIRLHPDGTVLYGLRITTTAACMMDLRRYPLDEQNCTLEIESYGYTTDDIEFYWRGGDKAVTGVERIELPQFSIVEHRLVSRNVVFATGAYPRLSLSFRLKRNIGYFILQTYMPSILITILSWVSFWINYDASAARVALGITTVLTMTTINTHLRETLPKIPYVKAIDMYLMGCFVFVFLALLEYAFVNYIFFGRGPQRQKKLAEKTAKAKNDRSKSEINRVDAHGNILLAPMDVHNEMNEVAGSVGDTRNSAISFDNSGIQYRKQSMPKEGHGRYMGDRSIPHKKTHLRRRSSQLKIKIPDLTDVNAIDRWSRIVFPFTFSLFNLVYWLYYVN
T4 sequence (P18506 whole entry): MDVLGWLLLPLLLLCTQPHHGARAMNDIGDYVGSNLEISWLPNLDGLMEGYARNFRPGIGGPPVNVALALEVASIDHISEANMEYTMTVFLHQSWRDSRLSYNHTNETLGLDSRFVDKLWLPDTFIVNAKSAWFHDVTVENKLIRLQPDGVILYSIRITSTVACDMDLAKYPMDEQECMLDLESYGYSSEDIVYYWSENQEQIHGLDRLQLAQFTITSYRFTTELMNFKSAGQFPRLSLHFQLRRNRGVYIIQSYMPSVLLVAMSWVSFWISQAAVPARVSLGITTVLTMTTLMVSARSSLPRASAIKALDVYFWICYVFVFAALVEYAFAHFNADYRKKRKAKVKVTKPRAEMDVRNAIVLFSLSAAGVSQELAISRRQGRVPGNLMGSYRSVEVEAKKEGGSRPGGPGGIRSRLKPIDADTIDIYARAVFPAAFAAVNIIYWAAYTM
T4 sequence (P30191 whole entry): as the sequence (P30191 whole entry) above
T4 sequence (P63079 whole entry): as the sequence (P63079 whole entry) above
T12 sequence (P18508 whole entry): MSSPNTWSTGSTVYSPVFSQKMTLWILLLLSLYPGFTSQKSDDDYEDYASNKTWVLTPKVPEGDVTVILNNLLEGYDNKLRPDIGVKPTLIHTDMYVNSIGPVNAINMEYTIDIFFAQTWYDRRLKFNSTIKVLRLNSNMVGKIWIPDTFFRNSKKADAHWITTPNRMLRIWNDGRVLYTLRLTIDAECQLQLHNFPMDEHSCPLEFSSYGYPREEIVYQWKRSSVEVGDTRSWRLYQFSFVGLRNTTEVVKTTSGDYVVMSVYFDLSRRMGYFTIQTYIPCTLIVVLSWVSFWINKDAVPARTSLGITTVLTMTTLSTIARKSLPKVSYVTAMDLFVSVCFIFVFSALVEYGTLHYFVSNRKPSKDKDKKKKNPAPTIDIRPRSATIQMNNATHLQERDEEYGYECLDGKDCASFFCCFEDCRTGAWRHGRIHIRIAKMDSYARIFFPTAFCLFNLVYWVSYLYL
T12 sequence (P30191 whole entry): as the sequence (P30191 whole entry) above
T12 sequence (P63079 whole entry): as the sequence (P63079 whole entry) above
Gamma-aminobutyric acid receptor subunit alpha-6/beta-2, sequence (P30191 whole entry): as the sequence (P30191 whole entry) above
Gamma-aminobutyric acid receptor subunit alpha-6/beta-2, sequence (P63138 whole entry): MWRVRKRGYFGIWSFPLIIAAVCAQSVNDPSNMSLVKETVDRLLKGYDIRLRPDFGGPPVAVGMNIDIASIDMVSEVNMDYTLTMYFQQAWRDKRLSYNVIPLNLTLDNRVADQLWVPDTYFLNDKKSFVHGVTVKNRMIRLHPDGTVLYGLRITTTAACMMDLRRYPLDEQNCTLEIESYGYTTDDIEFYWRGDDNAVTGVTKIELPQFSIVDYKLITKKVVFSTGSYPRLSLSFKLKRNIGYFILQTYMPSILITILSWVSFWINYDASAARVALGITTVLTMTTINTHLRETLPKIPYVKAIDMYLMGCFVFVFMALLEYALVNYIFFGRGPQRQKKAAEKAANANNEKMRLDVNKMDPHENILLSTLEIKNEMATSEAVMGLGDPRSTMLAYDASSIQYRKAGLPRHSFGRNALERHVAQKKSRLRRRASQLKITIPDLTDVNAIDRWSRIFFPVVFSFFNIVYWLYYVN
Gamma-aminobutyric acid receptor subunit alpha-4/beta-3/delta, sequence (P18506 whole entry): as the sequence (P18506 whole entry) above
Gamma-aminobutyric acid receptor subunit alpha-4/beta-3/delta, sequence (P28471 whole entry): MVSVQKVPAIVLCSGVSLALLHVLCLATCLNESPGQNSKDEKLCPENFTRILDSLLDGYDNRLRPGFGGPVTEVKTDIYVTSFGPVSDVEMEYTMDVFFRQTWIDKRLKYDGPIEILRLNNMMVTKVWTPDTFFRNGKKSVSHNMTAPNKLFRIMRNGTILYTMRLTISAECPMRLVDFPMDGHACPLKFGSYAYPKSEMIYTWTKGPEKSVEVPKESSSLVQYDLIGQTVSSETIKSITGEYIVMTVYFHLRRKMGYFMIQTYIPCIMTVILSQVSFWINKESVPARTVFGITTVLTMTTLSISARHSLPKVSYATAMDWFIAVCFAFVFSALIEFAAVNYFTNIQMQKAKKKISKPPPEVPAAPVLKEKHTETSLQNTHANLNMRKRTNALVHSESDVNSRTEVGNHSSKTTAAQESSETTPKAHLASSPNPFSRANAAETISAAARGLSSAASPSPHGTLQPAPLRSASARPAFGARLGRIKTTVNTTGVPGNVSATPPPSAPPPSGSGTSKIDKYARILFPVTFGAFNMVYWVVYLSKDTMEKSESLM
Gamma-aminobutyric acid receptor subunit alpha-4/beta-3/delta, sequence (P63079 whole entry): as the sequence (P63079 whole entry) above
Gamma-aminobutyric acid receptor subunit alpha-1/beta-3/delta, sequence (P18506 whole entry): as the sequence (P18506 whole entry) above
Gamma-aminobutyric acid receptor subunit alpha-1/beta-3/delta, sequence (P62813 whole entry): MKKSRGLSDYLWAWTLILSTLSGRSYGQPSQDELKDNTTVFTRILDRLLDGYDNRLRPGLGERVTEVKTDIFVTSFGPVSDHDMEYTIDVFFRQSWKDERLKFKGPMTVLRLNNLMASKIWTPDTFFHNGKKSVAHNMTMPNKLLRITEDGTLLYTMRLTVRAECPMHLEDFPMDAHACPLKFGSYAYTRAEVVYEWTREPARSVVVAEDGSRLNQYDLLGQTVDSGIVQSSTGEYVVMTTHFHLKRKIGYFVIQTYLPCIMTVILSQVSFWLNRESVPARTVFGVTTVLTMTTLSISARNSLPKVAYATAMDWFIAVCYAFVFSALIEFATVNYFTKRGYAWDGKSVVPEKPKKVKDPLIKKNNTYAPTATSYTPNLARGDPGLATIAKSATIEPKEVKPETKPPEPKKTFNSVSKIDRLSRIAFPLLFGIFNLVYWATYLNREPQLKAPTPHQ
Gamma-aminobutyric acid receptor subunit alpha-1/beta-3/delta, sequence (P63079 whole entry): as the sequence (P63079 whole entry) above
Gamma-aminobutyric acid receptor subunit alpha-6/beta-2/delta, sequence (P18506 whole entry): as the sequence (P18506 whole entry) above
Gamma-aminobutyric acid receptor subunit alpha-6/beta-2/delta, sequence (P30191 whole entry): as the sequence (P30191 whole entry) above
Gamma-aminobutyric acid receptor subunit alpha-6/beta-2/delta, sequence (P63138 whole entry): as the sequence (P63138 whole entry) above

Compound: O=C(Nc1c(-c2cccs2)nc2c(Br)cc(Br)cn12)c1ccc(OCCF)cc1
- Imax [1]: 37%
- inhibition [2]: inactive
- Imax [3]: 15%

Compound: O=C(Nc1c(-c2cccs2)nc2c(Br)cc(Br)cn12)c1ccc(OCCCCF)cc1
- IC50 [4]: 760 nM
- IC50 [5]: 740 nM
- IC50 [6]: 270 nM
- inhibition [7]: inactive
- inhibition [8]: inactive
- inhibition [9]: inactive
- inhibition [10]: inactive
- inhibition [11]: inactive
- inhibition [12]: inactive
- Imax [13]: 33%
- Imax [14]: 55%
- Imax [15]: 57%
- IC50 [16]: 1290 nM
- Imax [17]: 44%
- IC50 [18]: 1280 nM
- Imax [19]: 55%
- IC50 [20]: 490 nM
- Ratio IC50 [21]: 3
- Imax [2]: 11%
- Imax [22]: 53%
- inhibition [23]: inactive
- inhibition [3]: inactive

Compound: CCCCOc1ccc(C(=O)Nc2c(-c3cccs3)nc3c(Br)cc(Br)cn23)cc1
- IC50 [24]: 2500 nM
- IC50 [25]: 5510 nM
- IC50 [4]: 860 nM
- Imax [26]: 46%
- Imax [27]: 24%
- Imax [22]: 71%

Compound: O=C(Nc1c(-c2cccs2)nc2c(Br)cc(Br)cn12)c1ccc(F)cc1
- IC50 [24]: 3060 nM
- IC50 [25]: 3390 nM
- IC50 [4]: 1200 nM
- Imax [26]: 91%
- Imax [27]: 103%
- Imax [22]: 87%

Compound: O=C(Nc1c(-c2cccs2)nc2ccccn12)c1ccc(OCc2ccccc2)cc1
- Imax [1]: 54%
- inhibition [2]: inactive
- inhibition [3]: inactive

Compound: O=C(Nc1c(-c2cccs2)nc2ccccn12)c1ccc(Cl)cc1
- Imax [1]: 20%
- EC50 [28]: 860 nM
- EC50 [29]: 970 nM
- Activity [30]: 213%
- Activity [31]: 231%
- Activity [32]: 588%
- Activity [33]: inactive
- Activity [34]: inactive
- Activity [35]: inactive
- Activity [36]: inactive
- Activity [37]: inactive

Compound: O=C(Nc1c(-c2cccs2)nc2c(Br)cc(Br)cn12)c1ccc(OCCCF)cc1
- IC50 [4]: 1000 nM
- inhibition [26]: inactive
- inhibition [27]: inactive
- Imax [22]: 38%
